Key:
Type in all cases: cell-based
[1] = system: MCF-7 (human breast cancer cell line); experiment: CCK-8 antiproliferative assay, MCF-7; conditions: MCF7, 48 h, read-out: IC50 (μM) ± SD MCF-7
[2] = system: HeLa (human cervical cancer cell line); experiment: CCK-8 antiproliferative assay, HeLa; conditions: 48 h, read-out: IC50 (μM) ± SD Hela
Procedure, shortened: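 HeLa cells were grown in RPMI 1640 with 10% FBS and 1% penicillin/streptomycin at 37 °C, 5% CO2. They were seeded at 5 × 10^4 cells per well and left 24 h. Test compound was diluted from […] DMSO stock into medium, with final DMSO below 0.1%, and exposure lasted 48 h. CCK-8 was then added for 2 h at 37 °C and absorbance read at 450 nm. IC50 came from viability data; experiments were done three times.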

[3] = system: A549 (human lung cancer cell line); experiment: CCK-8 antiproliferative assay, A549; conditions: A549, 48 h, read-out: IC50 (μM) ± SD A549

Row | IC50 [1] [µM] | IC50 [2] [µM] | IC50 [3] [µM] | Compound
1 | > 20 | 8.35 ± 0.47 | – | CNC(=O)c1c(C)oc2cc(Oc3ncnc4cc(OC)c(OC)cc34)ccc12 [Fruquintinib]
2 | – | 1.03 ± 0.33 | 3.54 ± 0.25 | O=C(CCCCCCC(=O)Nc1ccccc1)NO [SAHA]

From PMC10523135 (RSC Advances, 2023)
